Bioassay records deposited in PubChem by Broad Institute.
CAL PDZ FP-1: inhibitors of human CAL PDZ peptide binding; inhibition, % at 24.9 µM; 300,000 tested, 0.92% active; purified CAL PDZ, TMR-peptide fluorescence polarization, 1 h;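 active = mean inhibition of at least 30% with at least half of replicates also reaching 30%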;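 also: 0% = DMSO neutral control and 100% = excess unlabeled competitor peptide PRC23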
Dyrk1A ADPGlo: Dyrk1A (rat) kinase inhibition | Q63470 | ADP-Glo luminescence, NFATc1 peptide | inhibition, % at 12.5 µM | 310,000 tested, 0.43% active; in the data active = inhibition above about 50%;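 also: plate controls were vehicle with enzyme for no effect and no enzyme for full effect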
Rtt109 Vps75: blocks Candida albicans Rtt109/Vps75 acetyltransferase activity; inhibition, % at 34.9 µM; Q5AAJ8; purified Rtt109/Vps75, ThioGlo CoA-SH fluorescence, 4 h; 330,000 tested, 0.16% active;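 active = inhibition of at least 50% in every replicate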
Target sequence (Q5AAJ8 whole entry, looked up): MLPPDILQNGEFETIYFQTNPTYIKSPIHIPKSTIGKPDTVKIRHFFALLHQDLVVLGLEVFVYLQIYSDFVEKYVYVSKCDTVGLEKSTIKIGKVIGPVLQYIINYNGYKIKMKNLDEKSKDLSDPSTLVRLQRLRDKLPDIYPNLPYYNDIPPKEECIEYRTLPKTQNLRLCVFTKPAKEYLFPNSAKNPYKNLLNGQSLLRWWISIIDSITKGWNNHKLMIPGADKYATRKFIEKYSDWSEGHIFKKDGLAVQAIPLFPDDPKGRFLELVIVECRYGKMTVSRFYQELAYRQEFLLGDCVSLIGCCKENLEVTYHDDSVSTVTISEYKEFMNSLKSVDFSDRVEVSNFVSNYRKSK
ALR H2O2 inh: human ALR oxidase inhibition via reduced H2O2 | purified ALR, DTT oxidation, H2O2 HRP-luminol luminescence | inhibition, % (test concentration not listed) | 290,000 tested, 3.8% active;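 active = mean replicate inhibition above about 79%, with every replicate also reaching it, limit read from the data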
Target sequence (P55789 whole entry, looked up): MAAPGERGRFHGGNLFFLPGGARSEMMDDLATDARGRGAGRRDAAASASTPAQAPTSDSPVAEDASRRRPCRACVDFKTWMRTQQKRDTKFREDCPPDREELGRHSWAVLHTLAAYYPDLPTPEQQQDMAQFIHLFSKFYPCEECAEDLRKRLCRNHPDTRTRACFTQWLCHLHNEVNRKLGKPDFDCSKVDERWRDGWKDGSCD
CAL PDZ FP-2: blocks peptide binding to human CAL PDZ domain | AID 504414 | 330,000 tested, 0.02% active | Q9HD26 | inhibition, % at 20 µM | purified CAL PDZ, TMR-peptide fluorescence polarization, 1 h;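 active = highest replicate inhibition of at least 40%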;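 also: plate controls were DMSO neutral control wells for no effect and unlabeled competitor peptide control wells for full effect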
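material = purified tagged CAL PDZ domain construct (CerCALP) | compound dosing = 20 µM, one dose | times = 1 h at RT | measured by = fluorescence polarization from S- and P-plane intensities, G-factor corrected | read-out = inhibition from polarization loss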
Numbers without * were called inactive; · = no result given. Hits are enriched below; roughly 4.3% of the tested compounds scored in any of these assays.

SMILES	CAL PDZ FP-1	Dyrk1A ADPGlo	Rtt109 Vps75	ALR H2O2 inh	CAL PDZ FP-2
CCOc1ccccc1-n1c(SCC(=O)N(CC)CC)nnc1-c1ccccn1	·	3	-8	-32	0
O=C1CCC(C(=O)N2CCCC(Nc3ccc(F)cc3)C2)=NN1 (stereo not drawn)	·	·	-7	82*	0
OC[C@H]1O[C@@H](Oc2cc(O)cc(/C=C/c3ccc(O)cc3)c2)[C@H](O)[C@@H](O)[C@@H]1O	·	·	·	99*	·
CCOc1cccc2c1OC1(C)CC2NC(=O)N1c1cccc(Cl)c1 (stereo not drawn)	93*	1	6	-9	·
COc1cc(C2N(c3ccccc3)CCN2c2ccccc2)cc(OC)c1OC	-1	5	·	99*	-1
COc1ccc(NC2CCCN(C(=O)c3c(C)noc3C)C2)cc1 (stereo not drawn)	-5	-6	-2	99*	-1
CCOC1=C/C(=C/c2c(N)n3nc(S(=O)(=O)CC)sc3nc2=O)C=CC1=O	-4	10	5	99*	-4
CC(=O)c1ccccc1OC(=O)COc1ccc(Cl)cc1C	1	1	4	96*	-1
CCCNC(=O)C(=O)NCC1CCCN1CC (stereo not drawn)	33*	·	-2	0	30
Oc1[nH]c2ccccc2c1C1=NCCCC1	-2	11	12	98*	0
COc1ccc(CCNC(=O)CSc2ccc3ccccc3c2)cc1OC	2	3	-12	99*	-1
Cc1ccc(Cl)cc1NC(=O)Cn1nc(-c2cccs2)ccc1=O	-8	-7	0	-1	-3
Cc1ccc(C)c(S(=O)(=O)N/N=C/c2ccc(N(C)C)cc2)c1	-1	-4	1	99*	-2
CCCC(=O)Nc1ccc(N2CCOCC2)cc1	-3	3	-8	43	0
COc1ccccc1-n1cnc2cc(NCc3ccccc3O)ccc21	-2	5	30	98*	0
O=C1NN(c2ccc(Cl)c(Cl)c2)C(=O)/C1=C/c1cccc(OC(=O)c2cccs2)c1	·	·	·	-7	·
CSc1nc(O)c(C(c2ccc(F)cc2)c2c(O)nc(SC)[nH]c2=O)c(=O)[nH]1	·	·	·	3	·
O=C(CSCc1ccc(F)cc1)N1CCN(c2ccccc2)CC1	-3	6	11	55	0
COc1ccc(COC(=O)c2cccc(S(=O)(=O)N3CCCC3)c2)cc1F	-1	-3	2	0	-1
CC(C)CNc1ncnc2[nH]ncc12	9	17	9	·	-1
O=C(Nc1nccs1)c1ccc(NC(=O)C2CC=CCC2C(=O)O)cc1 (stereo not drawn)	-3	19	16	12	-2
O=c1ccsn1Cc1ccccc1	2	3	-3	98*	1
O=C(CCN1C(=O)/C(=C/c2cccs2)SC1=S)N1CCCCC1	85*	0	-6	·	-1
N#CC(C#N)=C1CCc2ccccc2N1	3	4	-9	·	-2
CCc1ccc(NC2CC(=O)N(CCc3ccc(OC)c(OC)c3)C2=O)cc1 (stereo not drawn)	-4	-2	-12	-2	0
SMILES	CAL PDZ FP-1	Dyrk1A ADPGlo	Rtt109 Vps75	ALR H2O2 inh	CAL PDZ FP-2
Cc1cccc(C(=O)NCC(=O)NC(C)CCc2ccccc2)c1 (stereo not drawn)	32*	1	-2	-8	0
O=C(Oc1coc(CSc2ncccn2)cc1=O)c1cccc([N+](=O)[O-])c1	-1	-4	1	97*	-2
Cc1csc(/N=C/c2ccc([N+](=O)[O-])cc2)n1	-1	-9	2	85*	-1
COCCn1c(-c2cccc([N+](=O)[O-])c2)nc2c1c(=O)[nH]c(=O)n2Cc1ccccc1	4	-4	-1	99*	-3
Cc1ccc(CC2(c3ccccc3)NC(=O)NC2=O)cc1 (stereo not drawn)	·	·	0	·	-1
Cc1ccc(C)c(OC2=NS(=O)(=O)c3ccccc32)c1	5	-2	·	-3	0
CC(C)CCOc1ccc(CO[C@@H]2[C@H]3OC(C)(C)O[C@H]3O[C@@H]2C(O)CO)cc1 (stereo partly drawn)	-7	3	-3	87*	0
O=C(COc1ccc(Br)cc1)OCC(=O)N1CCOCC1	·	3	-3	·	0
O=S1(=O)NC(=NCCOCCO)c2ccccc21	1	6	-1	-2	-29
COc1ccc(OC)c(CN2CCN(Cc3cccc4ccccc34)CC2)c1	·	-5	5	-50	-2
Cc1cc(C)cc(C(=O)Nc2cc3c4c(c2)CC(=O)N4CCC3)c1	2	2	-1	-8	-2
CC(C)(C)C(=O)c1sc(Nc2ccccc2)nc1N	-1	21	21	97*	0
CCOC(=O)c1cnn(-c2ccc([N+](=O)[O-])cc2)c1N	60*	·	-5	-5	0
C(=N\Nc1nncc2ccccc12)/c1ccccc1	-4	10	-8	-2	-1
O=C(Nc1nnc(S(=O)(=O)N2CCOCC2)s1)c1ccccc1	·	-6	-8	99*	0
COc1ccccc1C(=O)OCc1ccc2sc(C)nc2c1	-3	7	6	3	-4
COC(=O)c1c(N2C(=O)[C@H]3[C@@H](C2=O)[C@]2(C(=O)Nc4c2ccc(C)c4C)N2CCC[C@@H]32)sc(C)c1C	1	-6	-12	0	-1
Nc1ccc(S(N)(=O)=O)cc1N	0	4	-2	84*	-2
COc1cc(/C=N/NC(=O)Cc2csc(N3CCOCC3)n2)cc(OC)c1O	-5	5	7	99*	-2
CCn1cc(C(=O)NCCN(C)C)c(=O)c2cc(F)c(N3CCN(C)CC3)cc21	-1	10	9	-31	1
O=C(NCCCN1CCOCC1)c1ccc(CS(=O)(=O)c2c(Cl)cccc2Cl)o1	·	-6	-1	-7	0
CC1CCCC/C1=N\NC(=S)Nc1cccnc1 (stereo not drawn)	·	-2	2	98*	-1
Cc1nc(Nc2ccccc2)sc1C(=O)c1ccccc1	·	-5	0	-12	-3
CCCNC(=O)CSC1=N/C(=C/c2ccc(F)cc2)C(=O)N1CC	-1	25	-8	97*	0
CCN(CC)CCCNc1nc2cc(OC)c(OC)cc2c2nc(-c3ccccc3)nn12	-14	-3	1	-12	-2
Nc1ccc2c(c1)Nc1ccccc1CC2	-3	·	0	99*	0
